Test results as given in ChEMBL document CHEMBL2311434, “Search for new tools to combat Gram-negative resistant bacteria among amine derivatives of 5-arylidenehydantoin” (2013).
In brackets after ≈: the same amount, converted by molar mass. Activity calls are given as the source filed them. The rule behind the calls is not given here. Peptide text beside a SMILES is read from it. * marks the point of attachment. βNA = c1ccc2cc(N*)ccc2c1

Columns and labels:
Klebsiella aerogenes [1] = test: Antibacterial activity against Enterobacter aerogenes CM-64 overexpressing AcrAB-TolC assessed as growth inhibition after 18 hrs by CLSI broth dilution method; format: functional; details: CM-64, 18 h
Procedure, shortened: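 Intrinsic MIC of each compound with no antibiotic added. About 10^6 cells were inoculated into 1 mL Mueller-Hinton broth with twofold serial dilutions, following CLSI guidelines. Plates were read after 18 h at 37 °C, in triplicate. MIC is the mean of three independent determinations.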

Klebsiella aerogenes [2] = test: Antibacterial activity against wild type Enterobacter aerogenes ATCC 13048 assessed as growth inhibition after 18 hrs by CLSI broth dilution method; format: functional; details: ATCC 13048, 18 h
Procedure, shortened: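 Broth dilution per CLSI in Mueller-Hinton broth, about 10^6 cells per 1 mL, read after 18 h at 37 °C. The compound alone, with no antibiotic, against reference strain ATCC 13048. MIC is the mean of three independent determinations.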

Klebsiella aerogenes [3] = test: Chemosensitization of Enterobacter aerogenes CM-64 overexpressing AcrAB-TolC assessed as decrease in sparfloxacin MIC at 100 uM relative to control; format: functional, organism-based
Procedure, shortened: (§1)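 About 10^6 cells were put into 1 mL Mueller-Hinton broth with twofold serial dilutions of the antibiotic (CLSI). A fixed sub-inhibitory compound concentration was added, set without antibiotic, usually ≤1/4 MIC. Controls ran without inhibitor. Plates were read after 18 h at 37 °C. MICs are the means of three independent determinations. Activity gain = MIC without compound / MIC with compound.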

Klebsiella aerogenes [4] = test: Chemosensitization of wild type Enterobacter aerogenes ATCC 13048 assessed as decrease in nalidixic acid MIC at 100 uM relative to control; format: functional; procedure, shortened: as §1
Klebsiella aerogenes [5] = test: Chemosensitization of Enterobacter aerogenes CM-64 overexpressing AcrAB-TolC assessed as decrease in nalidixic acid MIC at 100 uM relative to control; format: functional, organism-based; procedure, shortened: as §1
Klebsiella aerogenes [6] = test: Chemosensitization of Enterobacter aerogenes CM-64 overexpressing AcrAB-TolC assessed as decrease in chloramphenicol MIC at 63 uM relative to control; format: functional; procedure, shortened: as §1
Klebsiella aerogenes [7] = test: Chemosensitization of wild type Enterobacter aerogenes ATCC 13048 assessed as decrease in sparfloxacin MIC at 63 uM relative to control; format: functional, organism-based; procedure, shortened: as §1
Klebsiella aerogenes [8] = test: Chemosensitization of Enterobacter aerogenes CM-64 overexpressing AcrAB-TolC assessed as decrease in sparfloxacin MIC at 63 uM relative to control; format: functional; procedure, shortened: as §1
Klebsiella aerogenes [9] = test: Chemosensitization of Enterobacter aerogenes CM-64 overexpressing AcrAB-TolC assessed as decrease in nalidixic acid MIC at 63 uM relative to control; format: functional; procedure, shortened: as §1
Klebsiella aerogenes [10] = test: Chemosensitization of wild type Enterobacter aerogenes ATCC 13048 assessed as decrease in nalidixic acid MIC at 63 uM relative to control; format: functional
Procedure, shortened: (§2)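 Antibiotic MIC by CLSI broth dilution: about 10^6 cells in 1 mL Mueller-Hinton broth with twofold antibiotic dilutions, 18 h at 37 °C, in triplicate. Compound held at a fixed sub-inhibitory level (≤MIC/4) set without antibiotic. Controls ran without inhibitor and without antibiotic. PAβN 50 µM served as reference. Activity gain = MIC without compound / MIC with compound. MICs are the mean of three determinations.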

Klebsiella aerogenes [11] = test: Chemosensitization of Enterobacter aerogenes CM-64 overexpressing AcrAB-TolC assessed as decrease in chloramphenicol MIC at 200 uM relative to control; format: functional; procedure, shortened: as §1
Klebsiella aerogenes [12] = test: Chemosensitization of Enterobacter aerogenes CM-64 overexpressing AcrAB-TolC assessed as decrease in sparfloxacin MIC at 200 uM relative to control; format: functional; procedure, shortened: as §1
Klebsiella aerogenes [13] = test: Chemosensitization of Enterobacter aerogenes CM-64 overexpressing AcrAB-TolC assessed as decrease in nalidixic acid MIC at 200 uM relative to control; format: functional; procedure, shortened: as §1
Klebsiella aerogenes [14] = test: Chemosensitization of Enterobacter aerogenes CM-64 overexpressing AcrAB-TolC assessed as decrease in nalidixic acid MIC at 100 uM relative to control
Klebsiella aerogenes [15] = test: Chemosensitization of wild type Enterobacter aerogenes ATCC 13048 assessed as decrease in chloramphenicol MIC at 200 uM relative to control; format: functional, organism-based; procedure, shortened: as §2
Klebsiella aerogenes [16] = test: Chemosensitization of wild type Enterobacter aerogenes ATCC 13048 assessed as decrease in […] at 50 uM relative to control; format: functional, organism-based
Klebsiella aerogenes [17] = test: Chemosensitization of wild type Enterobacter aerogenes ATCC 13048 assessed as decrease in nalidixic acid MIC at 200 uM relative to control; format: functional; procedure, shortened: as §1
Klebsiella aerogenes [18] = test: Chemosensitization of wild type Enterobacter aerogenes ATCC 13048 assessed as decrease in chloramphenicol MIC at 63 uM relative to control; format: functional, organism-based; procedure, shortened: as §2

| Compound | MIC (Klebsiella aerogenes [1]) | MIC (Klebsiella aerogenes [2]) | fold change (FC) (Klebsiella aerogenes [8]) | other results |
| --- | --- | --- | --- | --- |
| COc1ccc(/C=C2\NC(=O)N(CC(O)CN3CCN(c4ccccc4)CC3)C2=O)cc1OC (centres undefined) | 500 µM (≈ 233 µg/mL) | 500 µM (≈ 233 µg/mL) | – | Activity (Klebsiella aerogenes [3]): inactive; fold change (FC) (Klebsiella aerogenes [4]): 2; Activity (Klebsiella aerogenes [5]): Active |
| COc1ccc(/C=C2\NC(=O)N(CC(O)CNC(C)C)C2=O)c(OC)c1 (centres undefined) | 250 µM (≈ 90.9 µg/mL) | 250 µM (≈ 90.9 µg/mL) | 4 | fold change (FC) (Klebsiella aerogenes [6]): 4; Activity (Klebsiella aerogenes [7]): Active; fold change (FC) (Klebsiella aerogenes [9]): 4; fold change (FC) (Klebsiella aerogenes [10]): 2 |
| COc1ccc(/C=C2\NC(=O)N(CC(O)CN3CCN(c4ccccc4OC)CC3)C2=O)cc1OC (centres undefined) | 1000 µM (≈ 497 µg/mL) | 1000 µM (≈ 497 µg/mL) | – | fold change (FC) (Klebsiella aerogenes [11]): 2; Activity (Klebsiella aerogenes [12]): inactive; Activity (Klebsiella aerogenes [13]): Active |
| CCOc1ccccc1N1CCN(CC(O)CN2C(=O)N/C(=C\c3ccc(Cl)cc3)C2=O)CC1 (centres undefined) | 1000 µM (≈ 485 µg/mL) | 500 µM (≈ 242 µg/mL) | – | fold change (FC) (Klebsiella aerogenes [12]): 2; fold change (FC) (Klebsiella aerogenes [14]): 4; Activity (Klebsiella aerogenes [15]): Active |
| CCN(CC)c1ccc(/C=C2\NC(=O)N(CC(O)CN3CCN(CCO)CC3)C2=O)cc1 (centres undefined) | 250 µM (≈ 111 µg/mL) | 125 µM (≈ 55.7 µg/mL) | 4 | fold change (FC) (Klebsiella aerogenes [6]): 4; fold change (FC) (Klebsiella aerogenes [9]): 4; fold change (FC) (Klebsiella aerogenes [10]): 2 |
| CC(C)NCC(O)CN1C(=O)N/C(=C\c2ccc(Br)cc2)C1=O (centres undefined) | > 1250 µM | > 1250 µM | – | – |
| CC(C)NCC(O)CN1C(=O)N/C(=C\c2ccc(Cl)cc2)C1=O (centres undefined) | 250 µM (≈ 84.5 µg/mL) | 250 µM (≈ 84.5 µg/mL) | 4 | fold change (FC) (Klebsiella aerogenes [6]): 4; Activity (Klebsiella aerogenes [7]): Active; Activity (Klebsiella aerogenes [9]): Active |
| N=C(N)NCCC[C@H](NC(=O)[C@@H](N)Cc1ccccc1)C(=O)Nc1ccc2ccccc2c1 [PABETAN] (H-Phe-Arg-βNA) | 5000 µM (≈ 2230 µg/mL) | 5000 µM (≈ 2230 µg/mL) | – | Activity (Klebsiella aerogenes [16]): Active |
| COc1ccc(/C=C2\NC(=O)N(CC(O)CN3CCN(CCO)CC3)C2=O)c(OC)c1 (centres undefined) | 250 µM (≈ 109 µg/mL) | 125 µM (≈ 54.3 µg/mL) | 2 | fold change (FC) (Klebsiella aerogenes [6]): 4; fold change (FC) (Klebsiella aerogenes [9]): 4 |
| COc1ccc(/C=C2\NC(=O)N(CC(O)CN3CCCCC3)C2=O)cc1 (centres undefined) | > 2000 µM | > 2000 µM | – | – |
| CCn1cc(C(=O)O)c(=O)c2ccc(C)nc21 [NALIDIXIC ACID] | 128 µM (≈ 29.7 µg/mL) | 8 µM (≈ 1.86 µg/mL) | – | – |
| COc1ccccc1N1CCN(CC(O)CN2C(=O)N/C(=C\c3ccc(Cl)cc3)C2=O)CC1 (centres undefined) | 1000 µM (≈ 471 µg/mL) | 500 µM (≈ 235 µg/mL) | – | fold change (FC) (Klebsiella aerogenes [17]): 2; Activity (Klebsiella aerogenes [12]): inactive; fold change (FC) (Klebsiella aerogenes [14]): 4 |
| O=C(CN1C(=O)N/C(=C\c2ccccc2)C1=O)N1CCN(CCO)CC1 | 250 µM (≈ 89.6 µg/mL) | 125 µM (≈ 44.8 µg/mL) | 2 | fold change (FC) (Klebsiella aerogenes [6]): 2; fold change (FC) (Klebsiella aerogenes [9]): 4 |
| COc1ccc(/C=C2\NC(=O)N(CC(O)CN3CCNCC3)C2=O)cc1.Cl.Cl (centres undefined) | > 2000 µM | > 2000 µM | 2 | – |
| O=C1N/C(=C\c2ccc(Cl)cc2)C(=O)N1CC(O)CN1CCN(CCO)CC1 (centres undefined) | 250 µM (≈ 102 µg/mL) | 250 µM (≈ 102 µg/mL) | – | Activity (Klebsiella aerogenes [7]): Active; Activity (Klebsiella aerogenes [8]): inactive; fold change (FC) (Klebsiella aerogenes [9]): 4 |
| COc1ccc(/C=C2\NC(=O)N(CC(O)CN3CCN(C)CC3)C2=O)cc1.Cl (centres undefined) | > 2000 µM | > 2000 µM | 2 | – |
| O=C(N[C@H](CO)[C@H](O)c1ccc([N+](=O)[O-])cc1)C(Cl)Cl [CHLORAMPHENICOL] | 256 µM (≈ 82.7 µg/mL) | 4 µM (≈ 1.29 µg/mL) | – | – |
| O=C(CN1C(=O)N/C(=C\c2ccc(Br)cc2)C1=O)N1CCN(CCO)CC1 | > 1250 µM | > 1250 µM | – | fold change (FC) (Klebsiella aerogenes [9]): 4 |
| COc1ccc(/C=C2\NC(=O)N(CC(O)CNCCCN3CCN(C)CC3)C2=O)cc1.Cl (centres undefined) | > 2000 µM | > 2000 µM | – | Activity (Klebsiella aerogenes [7]): Active; Activity (Klebsiella aerogenes [8]): inactive; fold change (FC) (Klebsiella aerogenes [10]): 2; Activity (Klebsiella aerogenes [18]): Active |
| COc1ccccc1N1CCN(CC(O)CN2C(=O)N/C(=C\c3ccccc3)C2=O)CC1 (centres undefined) | 1000 µM (≈ 437 µg/mL) | 500 µM (≈ 218 µg/mL) | – | fold change (FC) (Klebsiella aerogenes [17]): 2; Activity (Klebsiella aerogenes [12]): inactive; Activity (Klebsiella aerogenes [13]): Active |
| COc1ccc(/C=C2\NC(=O)N(CC(O)CN3CCN(C(C)=O)CC3)C2=O)cc1 (centres undefined) | > 2000 µM | > 2000 µM | – | Activity (Klebsiella aerogenes [8]): inactive; Activity (Klebsiella aerogenes [9]): Active |
| C[C@@H]1CN(c2c(F)c(N)c3c(=O)c(C(=O)O)cn(C4CC4)c3c2F)C[C@H](C)N1 [SPARFLOXACIN] | 1 µM (≈ 0.392 µg/mL) | 0.06 µM (≈ 0.0235 µg/mL) | – | – |
| COc1ccc(/C=C2\NC(=O)N(CC(O)CN3CCOCC3)C2=O)cc1 (centres undefined) | > 2000 µM | > 2000 µM | – | Activity (Klebsiella aerogenes [8]): inactive |
